From ChEMBL document CHEMBL4513216, “Probing the Open Global Health Chemical Diversity Library for Multistage-Active Starting Points for Next-Generation Antimalarials” (ACS Infect Dis, 2020)

Experiment: Toxicity liver stage against HepG2, at 10uM
Type: cell-based
Parameters: test concentration 10 uM, cell line HepG2-A16-CD81EGFP
Conditions: human, HepG2-A16-CD81EGFP cells; read-out: INHIBITION
How it was run: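 Uninfected HepG2-A16-CD81EGFP cells, 3 × 10^3 per well, 1536-well, plated on prespotted compound at 10 μM final, parasite-free screening media added to match infected plates; puromycin 10 μM positive, DMSO 0.5% negative; run in parallel with 48 h PbLuc assay at 37 °C, 5% CO2; viability by CellTiter-Glo luminescence, normalized to controls.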

In the case of `CC(=O)N1CCC2(CC1)CC(NS(C)(=O)=O)c1ccccc1O2` (configuration not stated), the cytotoxicity at 10 µM is reported as 5.53%.
`CNC(=O)[C@H]1C[C@H]2CN(Cc3ccccc3)C[C@@H]1O2` showed a cytotoxicity at 10 µM of 8.84%.
`COCCCOc1ccc(C(=O)N(C)Cc2cccc(O)c2)cn1` gave a cytotoxicity at 10 µM of -9.63%.
For `COc1ccc(C(C(=O)O)N2CCN(C3CCCCC3)CC2)cc1OC` (configuration not stated), the cytotoxicity at 10 µM was -4.89%.
`Cc1nc(C)n(CCCNc2ncnc3onc(C)c23)n1` showed a cytotoxicity at 10 µM of -7.12%.
With `Cc1nccn1C1CCCN(C(=O)c2cc3ccccc3[nH]2)C1` (configuration not stated) the cytotoxicity at 10 µM was -12.2%.
`CC(=O)N1CCCC1c1cc(N2CCN(CC3CC3)CC2)cc(C)n1` (configuration not stated) showed a cytotoxicity at 10 µM of -2.14%.
`CCc1ncncc1C(=O)N1CCCN(Cc2ccc(C#N)cc2)CC1` showed a cytotoxicity at 10 µM of -2.91%.
`O=C(c1ccoc1)N1CCC2(CCCN(c3ncc(F)cn3)C2)C1` (configuration not stated) gave a cytotoxicity at 10 µM of -98.3%.
Work on `CCS(=O)(=O)N1C[C@H]2CN(Cc3cccc(C)c3)C(=O)[C@H]2C1` yielded a cytotoxicity at 10 µM of 2.9%.
Compound `CC(C)(O)CSCCNCc1ccc(Cl)c2cccnc12` has a cytotoxicity at 10 µM of -8.87%.
Work on `O=C(c1ccoc1)N1CCOCC2(CCN(Cc3cccs3)C2)C1` (configuration not stated) yielded a cytotoxicity at 10 µM of -2.98%.
In the case of `NC(=O)c1cc2c(nc1-c1ccc3c(c1)CCO3)CCC2`, the cytotoxicity at 10 µM is reported as -11.3%.
With `c1cncc(CN2CCCC(Nc3ncnc4c3CCNCC4)C2)c1` (configuration not stated) the cytotoxicity at 10 µM was 4.42%.
Work on `O=C(c1ccc(N2CCCC2)nn1)N1CCCc2cc(F)c(F)cc21` yielded a cytotoxicity at 10 µM of -16.3%.
Work on `CC(C)c1nc(CN(C)C(=O)Cn2nc3ccccc3n2)no1` yielded a cytotoxicity at 10 µM of 10.2%.
Work on `CC1(c2ncc(CN3CCSCC3)cn2)CCCCO1` (configuration not stated) yielded a cytotoxicity at 10 µM of 2.12%.
`Cc1ncc(CN2CCOC(c3ccc(-c4cc[nH]n4)cn3)C2)s1` (configuration not stated) gave a cytotoxicity at 10 µM of -16.5%.
Compound `O=C(C1CCCc2[nH]ncc21)N1CCCC2(C1)OCCO2` (configuration not stated) has a cytotoxicity at 10 µM of -1.26%.
With `Cn1ncc2c(N3CCN(CCO)CC3)nc(C3CCCC3)nc21` the cytotoxicity at 10 µM was -4.07%.
`CC(C(=O)N(C)C)N1CCCN(C(=O)Oc2ccccc2)CC1` (configuration not stated) gave a cytotoxicity at 10 µM of -0.37%.
`CCN(CC)c1ccc(NS(=O)(=O)c2cncc(F)c2)cn1` showed a cytotoxicity at 10 µM of -8.37%.
Work on `O=c1[nH]c2nc(N3CCSCC3)ncc2c(=O)n1-c1cccc(F)c1` yielded a cytotoxicity at 10 µM of -1.82%.
In the case of `COC(=O)c1cc(C2CC2)nc2c(Cl)cnn12`, the cytotoxicity at 10 µM is reported as 14.7%.
Work on `O=C(c1cccc(F)c1)N1CC[C@@H]2CN(c3ncccn3)CCO[C@@H]2C1` yielded a cytotoxicity at 10 µM of -71.5%.
Compound `O=C(CCN1C(=O)CCC1=O)NCC1(c2c(F)cccc2F)CCCC1` has a cytotoxicity at 10 µM of -9.47%.
With `Cn1ncc2c1CCCC2NCc1cccnc1` (configuration not stated) the cytotoxicity at 10 µM was 0.999%.
`Cn1cc(N2CCN(c3ccc(C#N)c(Cl)c3)CC2=O)cn1` showed a cytotoxicity at 10 µM of -3.81%.
In the case of `Cc1noc(C2CCC3(CCN(C(=O)c4sccc4C)CC3)O2)n1` (configuration not stated), the cytotoxicity at 10 µM is reported as 8.94%.
With `O=C(NC1CC1)c1nc2c(o1)CN(c1ncccn1)C2` the cytotoxicity at 10 µM was 0.718%.
Work on `Cc1cc(C(=O)N2CCn3cc(CN4CCCC4)nc3C2)no1` yielded a cytotoxicity at 10 µM of -79.3%.
Work on `CC(=O)N1CCCC1c1ccc(-c2c(C)noc2C)cn1` (configuration not stated) yielded a cytotoxicity at 10 µM of 2.88%.
With `COc1cc(CNC2CCc3nc(C(C)C)nn3C2)cc2c1OCO2` (configuration not stated) the cytotoxicity at 10 µM was -5.82%.
`O=C(NC1CC1)[C@@H]1CCO[C@@H]2CCN(CCc3ccccc3)C[C@@H]21` gave a cytotoxicity at 10 µM of 3.6%.
`O=C(COc1ccc(-n2cccn2)nn1)N1CCCC1` showed a cytotoxicity at 10 µM of 1.43%.
With `Cc1cc(C(=O)N2CCc3nc(C4CCCN4)ncc3C2)cs1` (configuration not stated) the cytotoxicity at 10 µM was 2.56%.
Work on `CC(C)=CCN1CCN(Cc2cc(C)c(O)c(C)c2)CC1CCO` (configuration not stated) yielded a cytotoxicity at 10 µM of -7.44%.
`Cc1cc(Cl)ccc1-n1ncc(C(=O)N(C)CCc2ccccn2)c1N` showed a cytotoxicity at 10 µM of -7.3%.
Compound `COc1ccc(F)cc1CSCC(=O)N(CCC#N)CCC#N` has a cytotoxicity at 10 µM of 0.0531%.
With `Cc1cnccc1N1CCN(C(=O)CCCN2CCCCC2)CC1` the cytotoxicity at 10 µM was 0.0879%.
Work on `Cc1nc(CNC(C)c2cccc(S(=O)(=O)N(C)C)c2)no1` (configuration not stated) yielded a cytotoxicity at 10 µM of 0.956%.
Work on `Cc1ccc(-c2nc(CC(=O)NCC3CCCOC3)cs2)o1` (configuration not stated) yielded a cytotoxicity at 10 µM of -48%.
In the case of `CCc1nccn1C1CCCN(C(=O)c2ccc(NC3CC3)nc2)C1` (configuration not stated), the cytotoxicity at 10 µM is reported as -11.3%.
In the case of `Cc1ccc(-c2ncc(CN3CCN(S(N)(=O)=O)CC3)s2)o1`, the cytotoxicity at 10 µM is reported as -3.41%.
For `CCN1CC(C(=O)N2CCc3cc(C(N)=O)n(C)c3C2)CCC1=O` (configuration not stated), the cytotoxicity at 10 µM was -44.6%.
Compound `Cc1cc(C)n(CC2CN(Cc3cccc(C(N)=O)c3)CCO2)n1` (configuration not stated) has a cytotoxicity at 10 µM of -4.97%.
`Cc1ccc(C(=O)Nc2nn[nH]n2)s1` gave a cytotoxicity at 10 µM of -0.246%.
In the case of `O=C(CCn1cc(Cl)cn1)N1C[C@H]2CC[C@@H](C1)N(Cc1ccccn1)C2`, the cytotoxicity at 10 µM is reported as 7.15%.
For `COc1c(CNCc2ccc(C(=O)N(C)C(C)C)cc2)c(C)nn1C`, the cytotoxicity at 10 µM was 33.2%.
In the case of `CCC(=O)N1CCC(c2ncncc2C)CC1`, the cytotoxicity at 10 µM is reported as -11.5%.
Work on `CCCc1nc(CN(C)CC2CCN(CCO)CC2)no1` yielded a cytotoxicity at 10 µM of 2.64%.
`O=C(Nc1cc(CCC2CCN(CCO)CC2)ccn1)c1ccccn1` showed a cytotoxicity at 10 µM of -4.03%.
Work on `CC(C)Nc1nc2c(cc1C(=O)N(C)C)CCNCC2` yielded a cytotoxicity at 10 µM of -4.99%.
`CCc1ccc2c(c1)C(CCNC(=O)CCc1ccsc1)C(=O)N2` (configuration not stated) gave a cytotoxicity at 10 µM of -41.5%.
In the case of `CN(C)c1nc2c(c(N3CCCC3)n1)CCN(C(=O)c1ccc[nH]1)CC2`, the cytotoxicity at 10 µM is reported as 7.81%.
For `O=C(CC1[C@H]2CN(Cc3ccsc3)C[C@@H]12)N1CCCC1` (some centres not stated), the cytotoxicity at 10 µM was -1.16%.
In the case of `CCC(CCN)n1ccc(C(F)(F)F)n1` (configuration not stated), the cytotoxicity at 10 µM is reported as -11.2%.
In the case of `Cc1ccc(C(=O)N2CCOC3(CCCC3)C2)c(=O)[nH]1`, the cytotoxicity at 10 µM is reported as 7.87%.
In the case of `CCc1nccn1-c1cncc(C2CCCN2Cc2cccnc2)n1` (configuration not stated), the cytotoxicity at 10 µM is reported as 5.82%.
`Cc1cc(C)n(CC2CCCCN2CC(=O)Nc2nnc(C)s2)n1` (configuration not stated) gave a cytotoxicity at 10 µM of 0.668%.
Work on `Cc1cc(C(=O)N2CCC(n3nc(C)cc3C)C2)c2ccc(F)cc2n1` (configuration not stated) yielded a cytotoxicity at 10 µM of -5.08%.
For `NC(=O)[C@@H]1Cc2ccccc2CN1CCC(=O)N1CCOCC1`, the cytotoxicity at 10 µM was -5.82%.
With `Cc1ccc(CN2CCOC3(CCN(C(=O)C4CCOC4)CC3)C2)cc1` (configuration not stated) the cytotoxicity at 10 µM was 0.933%.
For `CNCC(=O)NC1CC(C)(C)Cc2nc(C(C)(C)C)ncc21` (configuration not stated), the cytotoxicity at 10 µM was 10.2%.
Compound `CC(C)(C)n1ncc2c1CCCC2NCc1cccc2c1OCCO2` (configuration not stated) has a cytotoxicity at 10 µM of -2.69%.
Compound `Cc1n[nH]c(C2CN(C(=O)c3cc(C4CC4)[nH]n3)CCO2)n1` (configuration not stated) has a cytotoxicity at 10 µM of 0.192%.
For `O=C(CC1[C@H]2CN(C(=O)Cc3ccccn3)C[C@@H]12)Nc1cccnc1` (some centres not stated), the cytotoxicity at 10 µM was 10.1%.
`CSCCC(C)NC(=O)c1cccc(-c2n[nH]c(C)n2)c1` (configuration not stated) gave a cytotoxicity at 10 µM of 1.31%.
`CC(C)c1n[nH]c(C(=O)Nc2cc[nH]n2)c1Br` gave a cytotoxicity at 10 µM of -9.73%.
Work on `Cc1cccc(N2CC[C@@H]3[C@@H](CO[C@H]3CNC(=O)c3ccco3)C2)n1` yielded a cytotoxicity at 10 µM of -1.67%.
With `N#Cc1cccc(S(=O)(=O)N2CCCCC2CCN2CCCC2)c1` (configuration not stated) the cytotoxicity at 10 µM was -123%.
In the case of `O=C(C1CNCCN1C(=O)CCOc1ccccc1)N1CCOCC1` (configuration not stated), the cytotoxicity at 10 µM is reported as 0.311%.
For `CCOc1ccnc(N2CCN(C(=O)c3ccoc3C)CC2)n1`, the cytotoxicity at 10 µM was -0.463%.
`COc1ccc(NC(C)C(=O)N2CCN(Cc3ccccc3)CC2)cn1` (configuration not stated) showed a cytotoxicity at 10 µM of 1.26%.
`CCCOCC(=O)N1CCc2nc(NC)nc(C(=O)N3CCCC3)c2C1` gave a cytotoxicity at 10 µM of -109%.
Work on `N#Cc1ccc(OCCn2cccn2)cc1` yielded a cytotoxicity at 10 µM of 11.2%.
Compound `C=C(C)CN1CCC(C(=O)c2cc(F)ccc2F)CC1` has a cytotoxicity at 10 µM of -14.1%.
For `CNC(=O)CN1CCOCC12CCN(C(=O)c1ccccc1)CC2`, the cytotoxicity at 10 µM was -82.2%.
Compound `CC(NC(=O)CCn1cccn1)c1cccs1` (configuration not stated) has a cytotoxicity at 10 µM of -3.57%.
`Cc1nn(C(C)C)c(C)c1NC(=O)Nc1cccnc1N1CCCC1` gave a cytotoxicity at 10 µM of -5.79%.
Work on `COCCN1CC[C@H](O)[C@@H]1Cc1ccccc1` yielded a cytotoxicity at 10 µM of -10%.
With `N[C@H]1CN(C(=O)c2cnc3cc(Cl)ccc3c2O)C[C@@H]1C1CC1` the cytotoxicity at 10 µM was -44.1%.
